Data set [1] has as its system P388. Briefly: Antitumor activity against mouse P388 cells allografted in CDF/BDF mouse assessed as survival time at 25 mg/kg, ip administered as qd for 1 to 9 days relative to control. In kind it is functional. Particulars: route intraperitoneal.
For data set [2], the system named is P388. Briefly: Antitumor activity against mouse P388 cells allografted in CDF/BDF mouse assessed as survival time at 37.5 mg/kg, ip administered as qd on day 5, 9, 13. In kind it is functional. The settings on record: route intraperitoneal.
The species named for a further data set is Rattus norvegicus. Briefly: Cardiotoxicity in rat assessed as minimum cumulative cardiotoxic dose by Zbinden test. The data set is classed as toxicity, organism-based. The settings on record: in vivo. In short, it runs like this: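 Zbinden cardiotoxicity assay in rats. Drug was given cumulatively, with ECG monitoring. Value is the minimum total dose (mg/kg) that causes significant ECG alterations.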

Data set [3] relates to Salmonella typhimurium. Briefly: Mutagenicity in Salmonella typhimurium TA98 assessed as number of revertants by Ames test in presence of microsomal activation. The data set is classed as toxicity, organism-based. The settings on record: salmonella enterica subsp. enterica serovar typhimurium. The procedure, abridged: (§1)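 Ames plate test using Salmonella typhimurium tester strain TA98. Compounds were tested over dose ranges of 0-20 to 0-100 µg/plate, depending on the compound, and the toxicity level per plate was noted. Mutagenicity is expressed as revertants produced per nmol of compound.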

For data set [4], the system named is Salmonella typhimurium. Briefly: Mutagenicity in Salmonella typhimurium TA98 assessed as number of revertants by Ames test in absence of microsomal activation. In kind it is toxicity, organism-based. The settings on record: salmonella enterica subsp. enterica serovar typhimurium. In short, it runs like this:
as §1
(The Ames test detects mutagens through reverse mutation in bacteria.)

Data set [5] is described as follows: Aqueous solubility of the compound. The settings on record: water. In kind it is physicochemical.
The nature of data set [6]: Aqueous solubility of the compound using 10% propylene glycol vehicle. The data set is classed as physicochemical. Particulars: 10% propylene glycol in water.
Data set [7] deals with L1210. Briefly: Selectivity ratio of ED50 for inhibition of DNA synthesis in mouse L1210 cells to ED50 for inhibition of RNA synthesis in mouse L1210 cells. The data set is classed as functional. The procedure, abridged:
(§2)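 L1210 leukemia cells. Drugs were first dissolved in Me2SO to a final 1% Me2SO in the assay medium. Inhibition of DNA and RNA synthesis was measured separately and reported as ED50 (50% inhibitory dose, μM). Selectivity is the ratio of the DNA ED50 to the RNA ED50.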

The subject of data set [8] is L1210. Briefly: Inhibition of DNA synthesis in mouse L1210 cells. The data set is classed as functional. The settings on record: read-out: ED50 (the source's name). The procedure, abridged:
as §2

A further data set has as its system Calf thymus DNA. Briefly: Binding affinity to calf thymus DNA assessed as change in melting temperature. The data set is classed as nucleic-acid assay. The settings on record: Bos taurus. The procedure, abridged: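 Drug first dissolved in Me2SO to a final 5% Me2SO in the assay medium. DNA binding is read as the shift in DNA melting temperature (ΔTm). ΔTm below 1 is taken as insignificant binding.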

For data set [9], the system named is L1210. Briefly: Inhibition of RNA synthesis in mouse L1210 cells. Particulars: read-out: ED50 (the source's name). In kind it is functional. In short, it runs like this:
as §2

SMILES strings stand for the structures.

`COc1cccc2c1C(=O)c1c(O)c3c(c(O)c1C2=O)C[C@@](O)(C(C)=O)C[C@@H]3O[C@H]1C[C@H](N(Cc2ccccc2)Cc2ccccc2)[C@H](O)[C@H](C)O1.Cl`: the T/C in the data set with P388 [1] is 259%; in the data set with P388 [2], 209%. Besides, the MTC in the data set filed under Rattus norvegicus was 125 mg/kg. The figures for the Activity in the data set on Salmonella typhimurium [3] and in the data set with Salmonella typhimurium [4] were 0.5 nmol⁻¹ and “Non-toxic”, respectively. For the same compound, the solubility in data set [5] is 200 µg/mL; in data set [6], greater than 36000 µg/mL. In the data set on L1210 [7], the “Ratio ED50” value was greater than 10. Moreover, the EC50 in the data set with L1210 [8] was greater than 100 µM; in the data set on L1210 [9], 10 µM. For the same compound, in the data set with Calf thymus DNA, the shift in melting temperature (ΔTm) is 1.35 °C.

By T/C is commonly meant the ratio of treated to control. The term solubility denotes the dissolved amount per volume that the medium holds. Lower therefore signals little dissolved substance. The ΔTm is the shift of the melting midpoint relative to a reference.

(Values after ChEMBL document CHEMBL3244252, “Adriamycin analogues. 3. Synthesis of N-alkylated anthracyclines with enhanced efficacy and reduced cardiotoxicity” (J Med Chem, 1979).)
